# Assay results from ChEMBL document CHEMBL1144520, “Synthesis of 5-deazaflavin derivatives and their activation of p53 in cells” (2007).
# Activity calls are given as the source filed them. No cut-off for these calls is given here.
# Tests used:
# RKO/E6 = assay: Induction of apoptosis in RKO/E6 cells; format: functional, cell-based; conditions: Homo sapiens
# Method in brief: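 RKO/E6 cells are RKO cells expressing HPV16 E6 protein, which inactivates endogenous p53. They are used to test p53 dependence of the apoptotic response.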
# RKO [1] = assay: Cell cycle arrest in RKO cells by accumulation at G2/M phase; format: functional, cell-based; conditions: Homo sapiens
# RKO [2] = assay: Cell cycle arrest in RKO cells by accumulation at G2 phase; format: functional, cell-based; conditions: Homo sapiens
# RKO [3] = assay: Stabilization of p53 level in RKO cells; format: functional, cell-based; conditions: Homo sapiens
# RPE = assay: Induction of p21WAF1/CIP1 level in RPE cells; format: functional, cell-based; conditions: Homo sapiens
# Method in brief: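 Primary human retinal pigment epithelial (RPE) cells were exposed to each compound at 1–20 µM for 24 h. Whole-cell extracts were resolved by SDS 12% polyacrylamide gel electrophoresis and read out by Western blotting.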
# RKO [4] = assay: Cell cycle arrest in RKO cells by accumulation at G1 phase; format: functional, Homo sapiens
# RKO [5] = assay: Induction of apoptosis in RKO cells; format: functional, cell-based; conditions: Homo sapiens
Structure (SMILES),Activity (RKO/E6),Activity (RKO [1]),Activity (RKO [2]),Activity (RKO [3]),Activity (RPE),Activity (RKO [4]) [%],Activity (RKO [5]),Activity (RKO [4]; Homo sapiens)
O=c1nc2n(-c3ccccc3Cl)c3cccc(Cl)c3cc-2c(=O)[nH]1,Active,Active,Active,Active,,,,
O=c1nc2n(-c3ccccc3Cl)c3ccc([N+](=O)[O-])cc3cc-2c(=O)[nH]1,Active,Active,Active,Active,Active,,,
O=c1nc2n(-c3cccc(Cl)c3)c3ccc([N+](=O)[O-])cc3cc-2c(=O)[nH]1,inactive,,,Active,Active,75,,
Cc1ccc(-n2c3nc(=O)[nH]c(=O)c-3cc3c(C(F)(F)F)cccc32)cc1,inactive,,,inactive,inactive,62,inactive,
Cc1ccc(-n2c3nc(=O)[nH]c(=O)c-3cc3c(Cl)cccc32)cc1,inactive,,,Active,Active,73,,
O=c1nc2n(-c3ccc(Cl)cc3)c3ccc(C(F)(F)F)cc3cc-2c(=O)[nH]1,inactive,,,inactive,inactive,,inactive,
O=c1nc2n(-c3ccc(Cl)cc3)c3cccc(Cl)c3cc-2c(=O)[nH]1,inactive,,,Active,Active,,,Active
